In ChEMBL document CHEMBL4680100, “Revisiting the SAR of the Antischistosomal Aryl Hydantoin (Ro 13-3978)” (J Med Chem, 2016):
pIC50: −log10 of the molar value. ≈ marks a conversion by molar mass, not a printed value.

Tests used:
Schistosoma mansoni = assay: Antischistosomal activity against Schistosoma mansoni infected in NMRI mouse assessed as reduction in total worm burden at 100 mg/kg, po administered as single dose starting on day 49 post-infection and measured at 28 days post treatment relative to control; assay type: functional; set-up: scale not given: the % may be the effect or the level left; conditions: time 28 day
Summary of the method: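 S. mansoni-infected NMRI mice treated on day 49 post-infection with a single oral dose, dissolved or suspended in 7% v/v Tween 80, 3% v/v ethanol (10 mL/kg), five mice per group. Sacrificed and dissected 28 d post-treatment; worms counted to give total worm burden reduction versus untreated controls. Kruskal–Wallis test on medians, treatment versus control.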

[1] = Octanol/water partition coefficient, logD of the compound at pH 7.4 by HPLC analysis
Albumin = Albumin (Homo sapiens, UniProt P02768); assay: Protein binding in immobilized human serum albumin by HPLC analysis; assay type: ADME; conditions: isolated protein
Albumin, sequence (P02768 whole entry): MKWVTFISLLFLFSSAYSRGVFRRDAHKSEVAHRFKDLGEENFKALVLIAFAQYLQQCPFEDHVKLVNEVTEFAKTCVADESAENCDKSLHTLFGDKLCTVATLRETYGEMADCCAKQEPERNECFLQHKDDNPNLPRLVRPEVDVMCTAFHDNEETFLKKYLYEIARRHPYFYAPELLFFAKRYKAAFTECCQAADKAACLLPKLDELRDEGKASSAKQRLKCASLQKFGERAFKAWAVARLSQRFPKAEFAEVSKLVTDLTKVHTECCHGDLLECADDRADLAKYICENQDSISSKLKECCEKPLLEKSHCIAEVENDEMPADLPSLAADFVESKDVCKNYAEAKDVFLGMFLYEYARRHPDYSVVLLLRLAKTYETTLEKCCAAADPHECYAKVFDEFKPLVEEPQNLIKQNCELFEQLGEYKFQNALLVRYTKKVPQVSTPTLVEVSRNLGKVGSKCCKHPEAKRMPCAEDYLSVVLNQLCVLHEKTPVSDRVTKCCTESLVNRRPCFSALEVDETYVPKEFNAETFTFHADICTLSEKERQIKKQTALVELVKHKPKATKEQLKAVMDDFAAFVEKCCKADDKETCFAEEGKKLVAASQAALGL
Summary of the method: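 Binding estimated from gradient HPLC retention on a human albumin column, correlated against standard compounds of known protein binding.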

Androgen receptor = target: T1, Androgen receptor (Homo sapiens, UniProt P10275)
T1 sequence (P10275 whole entry): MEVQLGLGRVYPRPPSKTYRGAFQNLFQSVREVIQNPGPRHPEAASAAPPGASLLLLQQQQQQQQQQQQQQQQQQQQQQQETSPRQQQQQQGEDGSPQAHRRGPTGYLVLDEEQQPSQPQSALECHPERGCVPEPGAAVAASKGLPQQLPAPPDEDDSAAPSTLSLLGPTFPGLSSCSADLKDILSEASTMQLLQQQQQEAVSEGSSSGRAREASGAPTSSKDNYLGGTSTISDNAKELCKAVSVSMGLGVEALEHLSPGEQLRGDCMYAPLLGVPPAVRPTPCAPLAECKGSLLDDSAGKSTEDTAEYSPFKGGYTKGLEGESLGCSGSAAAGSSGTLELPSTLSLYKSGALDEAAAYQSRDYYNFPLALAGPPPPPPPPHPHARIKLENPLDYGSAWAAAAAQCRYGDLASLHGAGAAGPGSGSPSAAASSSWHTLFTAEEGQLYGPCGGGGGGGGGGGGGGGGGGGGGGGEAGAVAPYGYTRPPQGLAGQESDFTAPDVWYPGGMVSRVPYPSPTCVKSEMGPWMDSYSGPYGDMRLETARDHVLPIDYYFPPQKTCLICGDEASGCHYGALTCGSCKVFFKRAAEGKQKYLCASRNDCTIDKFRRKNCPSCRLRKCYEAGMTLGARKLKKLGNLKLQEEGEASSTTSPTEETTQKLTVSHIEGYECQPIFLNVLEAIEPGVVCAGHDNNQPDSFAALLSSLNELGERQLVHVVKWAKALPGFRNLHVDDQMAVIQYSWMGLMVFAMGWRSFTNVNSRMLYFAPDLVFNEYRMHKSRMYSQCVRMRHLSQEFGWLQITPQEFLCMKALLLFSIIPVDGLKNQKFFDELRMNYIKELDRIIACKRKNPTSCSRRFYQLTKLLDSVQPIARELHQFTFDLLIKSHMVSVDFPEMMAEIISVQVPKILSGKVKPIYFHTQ

[2] = Kinetic solubility of the compound in 0.01 M HCl at pH 2 by nephelometry; assay type: physicochemical; conditions: read-out: Kinetic_solubility
L6 = assay: Cytotoxicity against rat L6 cells assessed as reduction in cell viability at up to 30 uM; assay type: cell-based
[3] = Kinetic solubility of compound at pH 6.5 phosphate buffer by nephelometry; assay type: physicochemical; conditions: read-out: Kinetic_solubility
[4] = Intrinsic clearance in human liver microsome in presence of NADPH-regenerating system incubated over 60 mins by LC-MS analysis; conditions: microsomes, 1 h
[5] = Intrinsic clearance in mouse liver microsome in presence of NADPH-regenerating system incubated over 60 mins by LC-MS analysis; conditions: microsomes, 1 h
[6] = AUC (0 to last) in male Swiss mouse at 100 mg/kg, po administered via gavage measured upto 48 hrs postdose by LC-MS analysis; assay type: ADME, organism-based; set-up: route oral, dose 100 mg/kg, time <=48; conditions: in vivo
[7] = Tmax in male Swiss mouse at 100 mg/kg, po administered via gavage measured upto 48 hrs postdose by LC-MS analysis; assay type: ADME, organism-based; conditions: in vivo
Summary of the method: (§1)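 Nonfasted male Swiss outbred mice (25–33 g, 7 per compound, fed ad libitum) were gavaged once at 10 mL/kg. Vehicle was 7% v/v Tween 80, 3% v/v ethanol in water, dosed within 1 h of preparation. Blood was drawn 0.25–48 h postdose (n = 2 per time point) into heparin with stabilizer, and plasma was quantified by LCMS. Noncompartmental analysis.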

[8] = Cmax in male Swiss mouse at 100 mg/kg, po administered via gavage measured upto 48 hrs postdose by LC-MS analysis; assay type: ADME, organism-based; set-up: route oral, dose 100 mg/kg, time <=48; conditions: in vivo; summary of the method: as §1

Compound | Activity (Schistosoma mansoni) | logD [1] | PPB (Albumin) | pIC50 (Androgen receptor) | solubility kinetic [2] | Activity (L6) | solubility kinetic [3] | CLH [4] | CLH [5] | AUClast [6] | Tmax [7] | Cmax [8]
CC1(C)C(=O)N(c2ccc(F)c(C(F)(F)F)c2)C(=O)N1S(C)(=O)=O | 19% | 3.8 | 66% | 5.20 | 1.6 µg/mL (≈ 4.34 µM) | Non-Toxic | 1.6 µg/mL (≈ 4.34 µM) | < 7 µL/min/mg | < 7 µL/min/mg |  |  | 
CC1(C)NC(=O)N(c2ccc(F)c(C(F)F)c2)C1=O | 94% | 2.2 | 20.4% | ≤ 5.00 | > 100 µg/mL | Non-Toxic | > 100 µg/mL | < 7 µL/min/mg | < 7 µL/min/mg | 3190 µM·h | 3 h | 112 µM
CN(C)C(=O)c1cc(N2C(=O)NC(C)(C)C2=O)ccc1F | 30% | 0.9 | 5.9% | 5.04 | > 100 µg/mL | Non-Toxic | > 100 µg/mL | < 7 µL/min/mg | < 7 µL/min/mg | 1360 µM·h | 1 h | 488 µM
CC1(C)NC(=O)N(c2ccnc(C(F)(F)F)c2)C1=O | 100% | 1.9 | 22.7% | 5.35 | > 100 µg/mL | Non-Toxic | > 100 µg/mL | < 7 µL/min/mg | < 7 µL/min/mg | 6480 µM·h | 7 h | 155 µM
CC1(C)C(=O)N(c2ccc(F)c(C(F)(F)F)c2)C(=O)N1S(=O)(=O)c1ccccc1 | 44% | 4.6 | 96.1% | 5.37 | < 1.6 µg/mL | Non-Toxic | < 1.6 µg/mL | 210 µL/min/mg | 160 µL/min/mg |  |  | 
O=C1NC2(CCCC2)C(=O)N1c1ccc(F)c(C(F)(F)F)c1 | 61% | 3.2 | 70.4% | 6.00 | 50 µg/mL (≈ 158 µM) | Non-Toxic | 50 µg/mL (≈ 158 µM) | 33 µL/min/mg | 93 µL/min/mg | 106 µM·h | 1 h | 15 µM
CN1C(=O)N(c2ccc(F)c(C(F)(F)F)c2)C(=O)C1(C)C | 93% | 3.2 | 40.9% | 5.89 | 50 µg/mL (≈ 164 µM) | Non-Toxic | 50 µg/mL (≈ 164 µM) | 16 µL/min/mg | 65 µL/min/mg |  | 1 h | 
CC1(C)NC(=O)N(c2cccc(C(F)(F)F)c2)C1=O | 80% | 2.5 | 49.3% | 5.22 | > 100 µg/mL | Non-Toxic | > 100 µg/mL | < 7 µL/min/mg | < 7 µL/min/mg |  |  | 
CC1(C)C(=O)N(c2ccc(F)c(C(F)(F)F)c2)C(=O)N1CCc1ccccc1 | 54% | 4.6 | 96.2% | 5.62 | 12.5 µg/mL (≈ 31.7 µM) | Non-Toxic | 25 µg/mL (≈ 63.4 µM) | > 870 µL/min/mg | 740 µL/min/mg |  |  | 
CCN1C(=O)N(c2ccc(F)c(C(F)(F)F)c2)C(=O)C1(C)C | 98% | 3.5 | 49.3% | 6.85 | 50 µg/mL (≈ 157 µM) | Non-Toxic | 25 µg/mL (≈ 78.5 µM) | 30 µL/min/mg | 32 µL/min/mg | 103 µM·h | 1 h | 11.1 µM
